# Data from ChEMBL document CHEMBL1155841, “Methyl (11aS)-1,2,3,5,11,11a-hexahydro-3,3-dimethyl-1-oxo-6H-imidazo-[3',4':1,2]pyridin[3,4-b]indol-2-substituted acetates: synthesis and three-dimensional quantitative structure-activity relationship investigation as a class of novel vasodilators” (2008).
# Organism: Rattus norvegicus
# Test: Vasorelaxation activity against noradrenaline-induced hypertonic contraction in Wistar rat aorta strips at 5 mM
# Format: functional
# Design: scale not given: the % may be the effect or the level left
# Method in brief: (§1)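 Aortic strips first contracted with 59 µM noradrenaline, then washed out and stabilized for 30 min. After fresh solution, 59 µM NE was re-added, and peak contraction was taken as 100%. Test agent, dissolved in ethanol, was then added, with ethanol alone as vehicle control. Percent relaxation of the NE contraction was recorded as activity, given as mean ± SD, n = 6.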
row,Structure (SMILES),Activity
1,COC(=O)[C@H](CCSC)NC(=O)[C@@H]1Cc2c([nH]c3ccccc23)CN1C(=O)OC(C)(C)C,6%
2,COC(=O)[C@H](CCCNC(=N)N)NC(=O)[C@@H]1Cc2c([nH]c3ccccc23)CN1C(=O)OC(C)(C)C,11.3%
3,COC(=O)[C@@H](NC(=O)[C@@H]1Cc2c([nH]c3ccccc23)CN1C(=O)OC(C)(C)C)C(C)C,8.9%
4,COC(=O)C[C@H](NC(=O)[C@@H]1Cc2c([nH]c3ccccc23)CN1C(=O)OC(C)(C)C)C(=O)OC,0%
5,COC(=O)[C@H](CC(N)=O)NC(=O)[C@@H]1Cc2c([nH]c3ccccc23)CN1C(=O)OC(C)(C)C,0%
6,CN1CC(=O)N2[C@H](c3ccc4c(c3)OCO4)c3[nH]c4ccccc4c3C[C@@H]2C1=O [TADALAFIL],89.9%
7,COC(=O)[C@H](CC(C)C)NC(=O)[C@@H]1Cc2c([nH]c3ccccc23)CN1C(=O)OC(C)(C)C,7.8%
8,COC(=O)[C@@H](NC(=O)[C@@H]1Cc2c([nH]c3ccccc23)CN1C(=O)OC(C)(C)C)C(C)O (some centres undefined),0%
9,CCC(C)[C@H](NC(=O)[C@@H]1Cc2c([nH]c3ccccc23)CN1C(=O)OC(C)(C)C)C(=O)OC (some centres undefined),10.9%
10,COC(=O)[C@H](CO)NC(=O)[C@@H]1Cc2c([nH]c3ccccc23)CN1C(=O)OC(C)(C)C,6.1%
11,COC(=O)[C@H](Cc1ccccc1)NC(=O)[C@@H]1Cc2c([nH]c3ccccc23)CN1C(=O)OC(C)(C)C,0%
12,COC(=O)[C@H](Cc1ccc(O)cc1)NC(=O)[C@@H]1Cc2c([nH]c3ccccc23)CN1C(=O)OC(C)(C)C,7.4%
13,COC(=O)CNC(=O)[C@@H]1Cc2c([nH]c3ccccc23)CN1C(=O)OC(C)(C)C,13.5%
14,COC(=O)CC[C@H](NC(=O)[C@@H]1Cc2c([nH]c3ccccc23)CN1C(=O)OC(C)(C)C)C(=O)OC,0%
15,COC(=O)[C@H](C)NC(=O)[C@@H]1Cc2c([nH]c3ccccc23)CN1C(=O)OC(C)(C)C,18.8%
16,COC(=O)[C@H](Cc1c[nH]cn1)NC(=O)[C@@H]1Cc2c([nH]c3ccccc23)CN1C(=O)OC(C)(C)C,0%
17,COC(=O)[C@H](CCC(N)=O)NC(=O)[C@@H]1Cc2c([nH]c3ccccc23)CN1C(=O)OC(C)(C)C,0%
18,COC(=O)[C@H](Cc1c[nH]c2ccccc12)NC(=O)[C@@H]1Cc2c([nH]c3ccccc23)CN1C(=O)OC(C)(C)C,15.2%

# Organism: Rattus norvegicus
# Test: Vasorelaxation activity against noradrenaline-induced hypertonic contraction in Wistar rat aorta strips at 50 uM
# Format: functional
# Design: scale not given: the % may be the effect or the level left
# Method in brief: as §1
row,Structure (SMILES),Activity
1,COC(=O)[C@H](C(C)O)N1C(=O)[C@@H]2Cc3c([nH]c4ccccc34)CN2C1(C)C (some centres undefined),0%
2,COC(=O)[C@H](CC(C)C)N1C(=O)[C@@H]2Cc3c([nH]c4ccccc34)CN2C1(C)C,15.7%
3,COC(=O)[C@H](Cc1c[nH]cn1)N1C(=O)[C@@H]2Cc3c([nH]c4ccccc34)CN2C1(C)C,0%
4,COC(=O)CC[C@@H](C(=O)OC)N1C(=O)[C@@H]2Cc3c([nH]c4ccccc34)CN2C1(C)C,9.9%
5,COC(=O)[C@H](CCSC)N1C(=O)[C@@H]2Cc3c([nH]c4ccccc34)CN2C1(C)C,15.1%
6,COC(=O)[C@H](CCC(N)=O)N1C(=O)[C@@H]2Cc3c([nH]c4ccccc34)CN2C1(C)C,0%
7,COC(=O)[C@H](Cc1c[nH]c2ccccc12)N1C(=O)[C@@H]2Cc3c([nH]c4ccccc34)CN2C1(C)C,63.5%
8,CC(=O)OCC[N+](C)(C)C [ACETYLCHOLINE],42.3%
9,COC(=O)C[C@@H](C(=O)OC)N1C(=O)[C@@H]2Cc3c([nH]c4ccccc34)CN2C1(C)C,6.3%
10,COC(=O)[C@H](CO)N1C(=O)[C@@H]2Cc3c([nH]c4ccccc34)CN2C1(C)C,16.9%
11,COC(=O)[C@H](Cc1ccccc1)N1C(=O)[C@@H]2Cc3c([nH]c4ccccc34)CN2C1(C)C,0%
12,COC(=O)[C@H](Cc1ccc(O)cc1)N1C(=O)[C@@H]2Cc3c([nH]c4ccccc34)CN2C1(C)C,16.3%
13,CCC(C)[C@@H](C(=O)OC)N1C(=O)[C@@H]2Cc3c([nH]c4ccccc34)CN2C1(C)C (some centres undefined),34%
14,COC(=O)CN1C(=O)[C@@H]2Cc3c([nH]c4ccccc34)CN2C1(C)C,45.5%
15,COC(=O)[C@H](CC(N)=O)N1C(=O)[C@@H]2Cc3c([nH]c4ccccc34)CN2C1(C)C,0%
16,COC(=O)[C@H](C)N1C(=O)[C@@H]2Cc3c([nH]c4ccccc34)CN2C1(C)C,91.8%
17,COC(=O)[C@H](CCCNC(=N)N)N1C(=O)[C@@H]2Cc3c([nH]c4ccccc34)CN2C1(C)C,36.7%
18,COC(=O)[C@H](C(C)C)N1C(=O)[C@@H]2Cc3c([nH]c4ccccc34)CN2C1(C)C,24.2%

# Organism: Rattus norvegicus
# Test: Vasorelaxation activity against noradrenaline-induced hypertonic contraction in Wistar rat aorta strips
# Format: functional
# Method in brief: as §1
row,Structure (SMILES),Activity
1,COC(=O)[C@H](Cc1c[nH]c2ccccc12)N1C(=O)[C@@H]2Cc3c([nH]c4ccccc34)CN2C1(C)C,Dose-dependent effect
2,CCC(C)[C@@H](C(=O)OC)N1C(=O)[C@@H]2Cc3c([nH]c4ccccc34)CN2C1(C)C (some centres undefined),Dose-dependent effect
3,COC(=O)[C@H](C)N1C(=O)[C@@H]2Cc3c([nH]c4ccccc34)CN2C1(C)C,Dose-dependent effect
